Screening results from PubChem.
Most compounds without a hit are left out; they make up all but 0.72% or so of the library.
bIAP act – intestinal alkaline phosphatase (bovine) activation | AID 1016 | purified bovine IAP, CDP-star luminescence, 30 min; active compounds read high; fold of DMSO-control signal, blank-subtracted | 0.17% of 200,000 active | activation factor at 20 µM;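 active = activation factor of 2 or more at 20 µM, a signal rise over negative controls twice the positive control's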
hIAP block – human IAP inhibition. P09923. inhibition, % at 10 µM. purified IAP, CDP-Star luminescence, 30 min. 0.12% of 330,000 active. AID 2544;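 active = inhibition reaching a set limit with compound at 10 µM in the primary screen, cut at about 35% in these data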
Target sequence (P09923 whole entry, looked up): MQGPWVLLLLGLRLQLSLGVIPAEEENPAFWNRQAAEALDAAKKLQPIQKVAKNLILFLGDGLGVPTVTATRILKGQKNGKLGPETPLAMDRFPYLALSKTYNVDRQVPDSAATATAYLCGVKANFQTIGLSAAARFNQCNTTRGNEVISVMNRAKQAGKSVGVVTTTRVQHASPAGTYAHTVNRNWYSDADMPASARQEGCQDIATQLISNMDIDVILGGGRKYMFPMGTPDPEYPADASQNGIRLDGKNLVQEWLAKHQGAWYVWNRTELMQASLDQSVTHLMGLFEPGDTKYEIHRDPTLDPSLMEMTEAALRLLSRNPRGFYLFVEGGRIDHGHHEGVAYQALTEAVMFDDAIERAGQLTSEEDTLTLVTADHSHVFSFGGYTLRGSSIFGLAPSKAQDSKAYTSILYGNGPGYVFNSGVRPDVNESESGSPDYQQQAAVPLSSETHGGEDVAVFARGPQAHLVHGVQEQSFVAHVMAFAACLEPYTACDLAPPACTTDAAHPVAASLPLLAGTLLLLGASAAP
mIAP activ – increases mouse intestinal alkaline phosphatase activity; activation factor at 10 µM; muIAP, CDP-Star luminescence, 30 min; active compounds read high; 1 = vehicle-only enzyme signal, 0 = enzyme-free wells; 0.24% of 330,000 active; AID 2805;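 active = activation factor of at least 2 at 20 µM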
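Assay system: mouse IAP enzyme; Reagent: CDP-Star chemiluminescent phosphatase substrate; Compound: DMSO-dissolved test compounds; Incubation: 30 min, room temperature; Technique: luminescence from enzymatic CDP-Star hydrolysis; Controls: DMSO-only wells and no-enzyme negative control.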
hIAP activ – human IAP activation | P09923 | activation factor at 10 µM | AID 2524 | 0.16% of 330,000 active | purified human IAP, CDP-Star luminescence, 30 min; active compounds read high; 1 = vehicle-only enzyme, 0 = enzyme-free background;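 active = activation factor of the enzyme at least 2-fold when tested at 20 µM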
mIAP block – mouse IAP inhibition; purified mouse IAP, CDP-Star luminescence, 30 min; inhibition, % at 10 µM; 0.2% of 330,000 active; AID 2806;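 active = inhibition of at least 40% at 10 µM in the primary screen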
bIAP inhibitor – blocks bovine intestinal alkaline phosphatase activity | purified bovine IAP, CDP-star luminescence, 30 min | inhibition, % at 20 µM | 190,000 tested, under 10 active;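 active = over 50% inhibition of intestinal alkaline phosphatase at 20 µM in the single-dose screen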
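System: Purified bovine intestinal alkaline phosphatase (IAP) enzyme | Input: IAP diluted 1/65,000,000 in the well | Also added: CDP-star chemiluminescent phosphatase substrate, 30 µM final | Dosing: 20 µM single dose | Times: Enzyme reaction for 30 min at room temperature | Detection: Luminescence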
hIAP act conf – human IAP activation confirmation; shares compounds with hIAP activ; purified IAP, CDP-Star luminescence, 30 min; active compounds read low; activation (%Activity, negative = activation), % at 8.3 µM; 10% of 880 active; AID 434926;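 active = at least twofold enzyme activation in any of six single-dose repeats, which the averaged readout prints as negative percent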
Each line names hits and unclear results; the compound was inactive in the other large screens (follow-up assays come after a bar, where shown).

O=C(NNC(=O)c1cc(Br)ccc1O)c1csc(N2CCOCC2)n1	hIAP activ 2.4 (no result: bIAP act, bIAP inhibitor) | hIAP act conf inactive
CC(C)n1ncc2c(C(=O)NCc3cccnc3)cc(C3CC3)nc21	none (no result: bIAP act, bIAP inhibitor)
COC(=O)C(C(=O)OC)c1ncc(C(F)(F)F)cc1Cl	bIAP act 2.2
O=C(NNc1nc(=O)c2cccnc2s1)c1ccccc1O	hIAP activ 2.9 | hIAP act conf inactive
CCOC(=O)/C(N=Nc1sc(C(=O)OCC)c(C)c1C(=O)OCC)=C(\C)O	none
CC1C=CCC2C(=O)N(c3cccc(C(=O)NCc4ccccc4)c3)C(=O)C12 (stereo unspecified)	none (no result: bIAP act, bIAP inhibitor)
CCCNC(=S)NNC(=O)c1cc(C2CC2)nc2ccccc12	hIAP activ 2.2 (no result: bIAP act, bIAP inhibitor) | hIAP act conf inactive
CN(C)c1ccc(/C=C2\C(=N)N3N=C(CC(=O)N4CCCCC4)SC3=NC2=O)cc1	hIAP block 36.9 (no result: bIAP act, bIAP inhibitor) | hIAP act conf inactive
O=C(N/N=C/c1c(F)cccc1Cl)c1cc(C2CC2)[nH]n1	hIAP activ 2 (no result: bIAP act, bIAP inhibitor) | hIAP act conf inactive
O=C(CN1CCN(S(=O)(=O)c2ccc3ccccc3c2)CC1)Nc1ccc2c(c1)CCC2	hIAP activ 2 | hIAP act conf inactive
Cc1ccc(S(=O)(=O)N2CCN(CC(=O)Nc3ccc4c(c3)CCC4)CC2)cc1C	none
Cc1ccc(OC(F)F)c(NC(=O)Nc2cccc(C(F)(F)F)c2)c1	mIAP activ 2.1
COc1ccc(C(=O)NCC(=O)NCC(c2ccco2)N(C)C)cc1OC (stereo unspecified)	hIAP block 43.8 | hIAP act conf inactive
CC(=O)N1CCOc2ccc(S(=O)(=O)N3CCCC(C)C3)cc21 (stereo unspecified)	hIAP block 43 (no result: bIAP act, bIAP inhibitor) | hIAP act conf inactive
CCN(CC)S(=O)(=O)c1ccc(N2CCN(C)CC2)c(NC(=O)CSCC(=O)Nc2cccc(C)c2)c1	none (no result: bIAP act, bIAP inhibitor)
O=C(NC1CCSc2ccccc21)c1cccc(OC(F)F)c1 (stereo unspecified)	none (no result: bIAP act, bIAP inhibitor)
O=C(Nc1ccncc1)C1CCN(S(=O)(=O)c2ccc(Cl)c(C(F)(F)F)c2)CC1	none (no result: bIAP act, bIAP inhibitor)
CC1(C)C[C@@H](O)CC2(C1)C[C@]1(C)CC(O)[C@H]2C(C)(C)C1 (stereo partly specified)	hIAP activ 2.05 (no result: bIAP act, bIAP inhibitor) | hIAP act conf -93.3
O=C(CN1C(=O)c2ccccc2S1(=O)=O)NCc1cccs1	hIAP block 45 (no result: bIAP act, bIAP inhibitor) | hIAP act conf inactive
COc1cccc(-c2cc(C(=O)N3CCN(C(=O)c4ccco4)CC3)on2)c1	none (no result: bIAP act, bIAP inhibitor)
Cc1cc(C)cc(NC(=O)CCc2ccc(C)o2)c1	none (no result: bIAP act, bIAP inhibitor)
Cc1ccc(Cl)cc1NC(=O)C(=O)N/N=C/c1ccc2c(c1)OCO2	hIAP activ 2.2 (no result: bIAP act, bIAP inhibitor) | hIAP act conf inactive
COc1ccc(S(=O)(=O)N2CCN(CC(=O)c3ccc(O)c(O)c3)CC2)cc1	hIAP block 39 (no result: bIAP act, bIAP inhibitor) | hIAP act conf inactive
CCOC(=O)c1cnc(SCC(=O)c2ccc(C)cc2)nc1N	none
CCCCNC(=S)Nc1ccccc1Cc1ccccc1	none
Cc1ccc(NC(=O)C2CC(=O)N(Cc3ccccc3)C2)nc1 (stereo unspecified)	none (no result: bIAP act, bIAP inhibitor)
COC(=O)CN1C2=NCCCN2c2ccccc21	none
COc1ccc(NC(=O)Nc2ccc3c(c2)N(C)C(=O)CS3)cc1OC	mIAP activ 2.2
COc1ccc(C(=O)Nc2cccc3c2C(=O)NC3=O)cc1S(=O)(=O)N1CCOCC1	hIAP block 36 | hIAP act conf -85
CC(=O)Nc1ccc(S(=O)(=O)Nc2nc3ccccc3nc2Nc2cccc(O)c2)cc1	none (no result: bIAP act, bIAP inhibitor)
O=C(O)CCC(=O)N1CCN(c2ncccn2)CC1	none (no result: bIAP act, bIAP inhibitor)
N#C/C(=N\Nc1ccc(S(=O)(=O)N2CCCCCC2)cc1)C(N)=S	hIAP block 37 | hIAP act conf inactive
COc1cc(Cl)ccc1OCc1cc(C(=O)N2CCCCCCC2)no1	hIAP block 39 (no result: bIAP act, bIAP inhibitor) | hIAP act conf inactive
Cc1nnc(NC(=O)CSc2n[nH]c(-c3ccccc3C)n2)s1	hIAP block 41 (no result: bIAP act, bIAP inhibitor) | hIAP act conf inactive
Cc1cccc(NC(=O)CN(C)C(=O)C2CCCC2)c1C	none (no result: bIAP act, bIAP inhibitor)
Cc1ccc(N/C=C/C(=O)c2ccco2)c(O)c1	hIAP activ 2.2 (no result: bIAP act, bIAP inhibitor) | hIAP act conf inactive
Cc1cccc(NC(=O)CNC(=O)Cn2cc(C(F)(F)F)cc(Cl)c2=O)c1C	none (no result: bIAP act, bIAP inhibitor)
Cc1cc(C)cc(C(=O)NCCC(=O)N2CCC3(CC2)NCCc2[nH]cnc23)c1	none (no result: bIAP act, bIAP inhibitor)
COC(=O)C(N)Cc1ccc(O)c(O)c1 (stereo unspecified)	none
Cc1ccsc1/C=N/NC(=O)c1cccnc1	none (no result: bIAP act, bIAP inhibitor)
Cc1cc2cc3c(cc2nc1SCC(=O)Nc1nc(C)c(C)s1)OCO3	hIAP activ 2.2 | hIAP act conf inactive
COc1cc(C2C3=C(CC(C)(C)CC3=O)OC3=C2C(=O)CC(C)(C)C3)cc([N+](=O)[O-])c1O	none
CCOC(=O)c1cnc(SCC(=O)c2ccccc2)nc1N	hIAP block 35 | hIAP act conf -436
Cc1cccc2cc(/C=N/NC(=O)c3ccccc3O)c(Cl)nc12	none
Cn1cccc1-c1cc(C(=O)N/N=C/c2cc(Br)ccc2O)[nH]n1	hIAP activ 2.5 (no result: bIAP act, bIAP inhibitor) | hIAP act conf inactive
O=C(NCCS(=O)(=O)N1CCN(c2cccc(Cl)c2)CC1)c1cc(=O)c2ccccc2o1	hIAP block 39 (no result: bIAP act, bIAP inhibitor) | hIAP act conf inactive
O=C(NCC1CCCCC1)c1ccc(F)cc1Cl	hIAP block 45 (no result: bIAP act, bIAP inhibitor) | hIAP act conf inactive
O=C(c1ccco1)N(Cc1ccc(Cl)cc1)Cc1ccco1	hIAP block 38 (no result: bIAP act, bIAP inhibitor) | hIAP act conf inactive
CN1CCN(C(=O)CNC(=O)C23CC4CC(CC(C4)C2)C3)CC1	none (no result: bIAP act, bIAP inhibitor)
CCOCCCNc1nc2c(C)cccn2c(=O)c1/C=C1\SC(=S)N(C(C)CC)C1=O (stereo unspecified)	hIAP block 36.2 (no result: bIAP act, bIAP inhibitor) | hIAP act conf inactive
O=c1[nH]c2ccc(S(=O)(=O)N3CCN(c4ccc(F)cc4)CC3)cc2o1	none (no result: bIAP act, bIAP inhibitor)
CCOc1cc(/C=N/NC(=O)C(=O)N/N=C/c2ccc(O)c(OCC)c2)ccc1O	hIAP block 38 (no result: bIAP act, bIAP inhibitor) | hIAP act conf -48
C=CCn1c(SCC(=O)NC2CC2)nnc1-c1cccc(OC)c1	hIAP block 40.6 (no result: bIAP act, bIAP inhibitor) | hIAP act conf inactive
COc1cc(CSc2ncn[nH]2)c(OC)cc1CSc1ncn[nH]1	hIAP activ 2.7 | hIAP act conf inactive
C=CCn1c(O)c(N=Nc2ccccc2O)c2ccccc21	hIAP activ 2.2 (no result: bIAP act, bIAP inhibitor) | hIAP act conf inactive
COc1c(S(=O)(=O)n2nc(C)cc2C)ccc(Cl)c1Cl	none
COc1ccc(/C=C(/NC(=O)c2ccccc2Cl)C(=O)O)cc1	none
CC1CCC(NC(=O)C2CCN(c3c4c(nc5ncnn35)CCC4)CC2)CC1 (stereo unspecified)	none (no result: bIAP act, bIAP inhibitor)
O=C(CN1CCN(Cc2ccc(Cl)cc2)CC1)N1CCc2ccccc21	none (no result: bIAP act, bIAP inhibitor)
